Test [1] has as its target Serine/threonine-protein kinase RIO3 (Homo sapiens) (UniProt O14730). The test can be described thus: Binding affinity to wild-type human full length RIOK3 (M1 to E519 residues) expressed in bacterial expression system assessed as residual binding level at 1 uM by Kinomescan method relative to control. In outline:
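Active-site-directed competition binding screen across a 468-kinase panel, run with the test compound at 1 μM. The read-out is the kinase signal remaining relative to a DMSO control, reported as a percentage. […]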

Test [2] deals with Serine/threonine-protein kinase PAK 3 (Homo sapiens) (UniProt O75914). Put plainly: Binding affinity to wild-type human full length PAK3 (M1 to R544 residues) expressed in bacterial expression system assessed as residual binding level at 1 uM by Kinomescan method relative to control. The method, boiled down: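 KinomeScan, an active site-directed competition binding panel of 468 kinases. The test compound was at 1 μM. The readout is remaining kinase binding as a percentage of the DMSO control. Scores above 35% were treated as weak binding and not listed.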

The target in test [3] is Serine/threonine-protein kinase LATS2 (Homo sapiens) (UniProt Q9NRM7). The test can be described thus: Binding affinity to wild-type human partial length LATS2 (Q641 to V1088 residues) expressed in mammalian expression system assessed as residual binding level at 1 uM by Kinomescan method relative to control.
In test [4] the target is Cyclin-dependent kinase 17 (Homo sapiens) (UniProt Q00537). Put plainly: Binding affinity to wild-type human full length PCTK2 (M1 to F523 residues) expressed in bacterial expression system assessed as residual binding level at 1 uM by Kinomescan method relative to control. In outline: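 Active-site-directed competition binding panel (KinomeScan) covering 468 kinases. Test agent was screened at 1 μM. The read-out is the remaining kinase signal expressed relative to a DMSO control. Scores above 35%, taken as weak binding, were not reported.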

In test [5] the target is Serine/threonine-protein kinase mTOR (Homo sapiens) (UniProt P42345). Put plainly: Binding affinity to wild-type human partial length MTOR (L1382 to W2549 residues) expressed in mammalian expression system assessed as residual binding level at 1 uM by Kinomescan method relative to control. The method, boiled down: (§1)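 Active-site-directed competition binding panel of 468 kinases (KinomeScan), compound at 1 μM. The read-out is kinase remaining bound, given as a percentage of the DMSO control. […]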

Test [6] deals with Receptor-type tyrosine-protein kinase FLT3 (Homo sapiens), P36888 [N841I]. Put plainly: Binding affinity to human partial length FLT3 N841I mutant (V592 to Y969 residues) expressed in bacterial expression system assessed as residual binding level at 1 uM by Kinomescan method relative to control. The method, boiled down:
(§2)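 KinomeScan active site-directed competition binding panel (468 kinases), compound tested at 1 μM. Result expressed as remaining kinase signal versus DMSO control (percent of control).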

Test [7] concerns the target Serine/threonine-protein kinase DCLK2 (Homo sapiens) (UniProt Q8N568). The test can be described thus: Binding affinity to wild-type human partial length DCAMKL2 (K273 to V664 residues) expressed in bacterial expression system assessed as residual binding level at 1 uM by Kinomescan method relative to control.
The target in test [8] is cGMP-dependent protein kinase 2 (Homo sapiens) (UniProt Q13237). The test can be described thus: Binding affinity to wild-type human partial length PRKG2 (S422 to F762 residues) expressed in mammalian expression system assessed as residual binding level at 1 uM by Kinomescan method relative to control.
Sequence of cGMP-dependent protein kinase 2 (Homo sapiens) (Q13237 whole entry, the tested form may be a part): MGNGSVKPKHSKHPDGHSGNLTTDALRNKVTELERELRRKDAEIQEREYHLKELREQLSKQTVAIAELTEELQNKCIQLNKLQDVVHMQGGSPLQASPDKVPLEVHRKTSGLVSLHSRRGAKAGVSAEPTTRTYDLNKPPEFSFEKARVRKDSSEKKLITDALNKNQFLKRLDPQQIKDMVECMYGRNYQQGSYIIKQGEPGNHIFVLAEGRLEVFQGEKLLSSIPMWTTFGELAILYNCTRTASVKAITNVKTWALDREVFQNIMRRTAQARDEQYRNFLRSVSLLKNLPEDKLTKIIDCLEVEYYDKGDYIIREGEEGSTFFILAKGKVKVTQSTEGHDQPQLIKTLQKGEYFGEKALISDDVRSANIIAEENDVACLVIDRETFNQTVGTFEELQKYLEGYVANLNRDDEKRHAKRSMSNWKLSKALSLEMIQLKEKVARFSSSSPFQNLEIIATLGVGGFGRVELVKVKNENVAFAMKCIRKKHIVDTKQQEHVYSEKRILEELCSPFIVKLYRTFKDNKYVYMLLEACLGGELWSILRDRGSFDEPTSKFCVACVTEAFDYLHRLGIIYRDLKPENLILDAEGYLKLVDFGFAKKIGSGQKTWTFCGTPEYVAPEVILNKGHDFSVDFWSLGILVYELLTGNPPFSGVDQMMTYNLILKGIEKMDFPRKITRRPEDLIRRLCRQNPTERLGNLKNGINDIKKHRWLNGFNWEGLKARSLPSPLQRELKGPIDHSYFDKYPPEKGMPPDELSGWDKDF
Test [9] has as its target Ephrin type-A receptor 8 (Homo sapiens) (UniProt P29322). The test can be described thus: Binding affinity to wild-type human partial length EPHA8 (Q608 to C920 residues) expressed in bacterial expression system assessed as residual binding level at 1 uM by Kinomescan method relative to control. In outline:
as §1

Test [10] has as its target Macrophage-stimulating protein receptor (Homo sapiens) (UniProt Q04912). The test can be described thus: Binding affinity to wild-type human partial length MST1R (I1057 to L1363 residues) expressed in bacterial expression system assessed as residual binding level at 1 uM by Kinomescan method relative to control.
Test [11] addresses Ribosomal protein S6 kinase alpha-6 (Homo sapiens) (UniProt Q9UK32). Put plainly: Binding affinity to wild-type human partial length N- terminal RSK4 kinase domain 1 (M1 to E397 residues) expressed in mammalian expression system assessed as residual binding level at 1 uM by Kinomescan method relative to control. The method, boiled down:
as §1

Test [12] has as its target Glycogen synthase kinase-3 alpha (Homo sapiens) (UniProt P49840). Put plainly: Binding affinity to wild-type human full length GSK3A (M1 to S483 residues) expressed in bacterial expression system assessed as residual binding level at 1 uM by Kinomescan method relative to control. In outline:
(§3)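 Active-site-directed KinomeScan competition binding panel covering 468 kinases, compound tested at 1 μM. Each readout is the kinase signal remaining with compound, expressed as a percentage of the DMSO control. […]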

Test [13] has as its target Death-associated protein kinase 3 (Homo sapiens) (UniProt O43293). Put plainly: Binding affinity to wild-type human partial length DAPK3 (M1 to A277 residues) expressed in bacterial expression system assessed as residual binding level at 1 uM by Kinomescan method relative to control.
Test [14] deals with Mitogen-activated protein kinase 10 (Homo sapiens) (UniProt P53779). The test can be described thus: Binding affinity to wild-type human partial length JNK3 (V28 to Q422 residues) expressed in mammalian expression system assessed as residual binding level at 1 uM by Kinomescan method relative to control.
For test [15], the target named is Rhodopsin kinase GRK7 (Homo sapiens) (UniProt Q8WTQ7). The test can be described thus: Binding affinity to wild-type human full length GRK7 (M1 to L553 residues) expressed in mammalian expression system assessed as residual binding level at 1 uM by Kinomescan method relative to control. The method, boiled down: as §3
Sequence of Rhodopsin kinase GRK7 (Homo sapiens) (Q8WTQ7 whole entry, the tested form may be a part): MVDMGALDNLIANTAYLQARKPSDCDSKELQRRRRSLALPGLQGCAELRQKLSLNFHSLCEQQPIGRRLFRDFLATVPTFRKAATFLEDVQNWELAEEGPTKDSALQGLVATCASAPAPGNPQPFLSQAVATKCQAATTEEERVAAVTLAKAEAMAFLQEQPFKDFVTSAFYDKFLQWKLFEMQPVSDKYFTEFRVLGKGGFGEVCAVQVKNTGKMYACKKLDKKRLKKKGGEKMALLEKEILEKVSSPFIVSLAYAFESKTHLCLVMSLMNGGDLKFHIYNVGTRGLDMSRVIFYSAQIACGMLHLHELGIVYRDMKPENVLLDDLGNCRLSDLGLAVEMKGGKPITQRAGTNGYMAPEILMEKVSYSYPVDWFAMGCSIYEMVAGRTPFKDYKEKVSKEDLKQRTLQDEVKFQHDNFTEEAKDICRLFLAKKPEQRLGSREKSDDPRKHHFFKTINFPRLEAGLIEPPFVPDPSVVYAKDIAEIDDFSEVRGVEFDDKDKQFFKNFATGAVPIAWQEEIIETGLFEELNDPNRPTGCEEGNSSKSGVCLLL
Test [16] relates to Mast/stem cell growth factor receptor Kit (Homo sapiens), P10721 [UNDEFINED MUTATION]. The test can be described thus: Binding affinity to human partial length KIT V559D/V654 double mutant (Y545 to D952 residues) expressed in bacterial expression system assessed as residual binding level at 1 uM by Kinomescan method relative to control. The method, boiled down: as §2
Sequence of Mast/stem cell growth factor receptor Kit (Homo sapiens), P10721 [UNDEFINED MUTATION] (P10721 whole entry, looked up, stated change not applied, the tested form may be a part): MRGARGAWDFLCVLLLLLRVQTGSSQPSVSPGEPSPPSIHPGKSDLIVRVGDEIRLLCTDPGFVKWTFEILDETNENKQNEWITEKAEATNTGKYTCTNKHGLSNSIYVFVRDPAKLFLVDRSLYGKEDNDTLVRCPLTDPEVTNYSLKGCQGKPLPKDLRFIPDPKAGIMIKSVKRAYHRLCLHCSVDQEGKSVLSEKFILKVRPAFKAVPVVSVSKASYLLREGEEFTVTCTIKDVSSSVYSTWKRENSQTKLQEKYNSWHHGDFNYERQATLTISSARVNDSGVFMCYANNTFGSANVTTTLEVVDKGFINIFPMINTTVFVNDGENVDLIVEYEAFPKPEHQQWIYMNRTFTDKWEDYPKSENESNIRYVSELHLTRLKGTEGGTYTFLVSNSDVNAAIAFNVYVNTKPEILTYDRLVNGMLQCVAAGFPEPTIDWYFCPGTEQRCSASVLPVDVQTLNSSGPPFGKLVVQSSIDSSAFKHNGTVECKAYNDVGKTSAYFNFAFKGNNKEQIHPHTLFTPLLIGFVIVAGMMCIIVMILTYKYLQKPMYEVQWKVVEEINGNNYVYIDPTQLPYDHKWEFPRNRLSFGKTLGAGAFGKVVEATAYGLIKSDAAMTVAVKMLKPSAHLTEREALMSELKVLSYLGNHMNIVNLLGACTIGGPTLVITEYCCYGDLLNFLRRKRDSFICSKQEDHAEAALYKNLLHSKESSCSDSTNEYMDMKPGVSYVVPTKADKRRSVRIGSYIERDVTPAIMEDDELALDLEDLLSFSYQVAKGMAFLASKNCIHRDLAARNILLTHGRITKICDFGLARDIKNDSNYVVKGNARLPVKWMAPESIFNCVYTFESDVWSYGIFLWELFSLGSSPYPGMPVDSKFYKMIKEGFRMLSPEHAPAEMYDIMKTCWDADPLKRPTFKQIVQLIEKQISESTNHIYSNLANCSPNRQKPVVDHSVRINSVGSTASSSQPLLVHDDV
Test [17] has as its system Fibroblast growth factor receptor 3 (Homo sapiens), P22607 [G697C]. Put plainly: Binding affinity to human partial length FGFR3 G697C mutant (R442 to S771 residues) expressed in bacterial expression system assessed as residual binding level at 1 uM by Kinomescan method relative to control. The method, boiled down: as §2
For test [18], the target named is Mitogen-activated protein kinase; ERK1/ERK2 (Homo sapiens) (UniProt P27361+P28482). Put plainly: Inhibition of ERK1/2 in human NCI-H1975 cells assessed as blocking of ERK1/2 pulldown at 1 uM in presence of TL13-68 incubated for 2 hrs by Western blot analysis. In kind it is cell-based. The method, boiled down:
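H1975 or HCC827 cells treated with 1 μM compound or DMSO for 2 h, rinsed twice in cold PBS, and lysed in M-PER with protease/phosphatase inhibitors. Lysate rocked overnight at 4 °C with 1 μM TL13-68, then streptavidin pulldown with five cold washes. Bound kinases detected by Western blot. Two independent experiments.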
On the technique in general: Immunoblotting shows a protein as a band on a membrane.

In test [19] the test system is Epidermal growth factor receptor (Homo sapiens), P00533 [G719C]. Put plainly: Binding affinity to human partial length EGFR G719C mutant (R669 to V1011 residues) expressed in bacterial expression system assessed as residual binding level at 1 uM by Kinomescan method relative to control. The method, boiled down: as §2

The results in this text go back to ChEMBL document CHEMBL4354843, “Structure-Based Design of a Potent and Selective Covalent Inhibitor for SRC Kinase That Targets a P-Loop Cysteine” (J Med Chem, 2020).

The source made the active and inactive calls. The rule behind the calls is not given here.

Sequence of Death-associated protein kinase 3 (Homo sapiens) (O43293 whole entry, looked up, the tested form may be a part): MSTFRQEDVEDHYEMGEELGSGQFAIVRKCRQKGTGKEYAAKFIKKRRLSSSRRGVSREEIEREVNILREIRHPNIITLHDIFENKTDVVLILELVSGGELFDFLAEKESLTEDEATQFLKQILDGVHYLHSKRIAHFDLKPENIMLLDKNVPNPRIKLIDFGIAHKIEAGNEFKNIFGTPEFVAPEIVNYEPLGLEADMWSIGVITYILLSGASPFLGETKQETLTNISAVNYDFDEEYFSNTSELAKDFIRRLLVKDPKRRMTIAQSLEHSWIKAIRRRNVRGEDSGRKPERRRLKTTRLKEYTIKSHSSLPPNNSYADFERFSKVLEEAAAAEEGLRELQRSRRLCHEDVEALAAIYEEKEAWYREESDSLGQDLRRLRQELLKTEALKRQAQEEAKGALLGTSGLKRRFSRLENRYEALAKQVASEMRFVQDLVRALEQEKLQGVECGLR
Sequence of Fibroblast growth factor receptor 3 (Homo sapiens), P22607 [G697C] (P22607 whole entry G697C, the tested form may be a part): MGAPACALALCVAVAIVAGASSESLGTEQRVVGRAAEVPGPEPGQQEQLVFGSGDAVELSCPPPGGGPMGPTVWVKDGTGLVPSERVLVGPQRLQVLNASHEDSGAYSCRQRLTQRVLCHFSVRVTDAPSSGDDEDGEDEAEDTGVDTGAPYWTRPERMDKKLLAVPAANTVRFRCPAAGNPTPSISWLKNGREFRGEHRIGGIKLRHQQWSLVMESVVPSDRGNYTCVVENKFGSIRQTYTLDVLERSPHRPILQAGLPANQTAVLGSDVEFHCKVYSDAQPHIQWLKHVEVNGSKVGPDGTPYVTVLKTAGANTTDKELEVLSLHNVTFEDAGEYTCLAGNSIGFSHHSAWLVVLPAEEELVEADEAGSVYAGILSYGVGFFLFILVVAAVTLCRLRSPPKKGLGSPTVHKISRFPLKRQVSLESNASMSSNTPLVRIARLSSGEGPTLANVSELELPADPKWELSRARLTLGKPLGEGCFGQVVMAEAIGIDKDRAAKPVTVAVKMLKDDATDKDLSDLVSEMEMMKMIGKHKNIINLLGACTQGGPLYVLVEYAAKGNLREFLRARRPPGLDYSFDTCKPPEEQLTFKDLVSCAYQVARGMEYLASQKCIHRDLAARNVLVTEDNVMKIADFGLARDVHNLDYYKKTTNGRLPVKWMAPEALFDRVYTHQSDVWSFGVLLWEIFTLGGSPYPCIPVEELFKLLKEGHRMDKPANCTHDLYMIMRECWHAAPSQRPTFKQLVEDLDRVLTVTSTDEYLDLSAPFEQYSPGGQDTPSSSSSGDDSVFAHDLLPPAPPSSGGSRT
Sequence of Mitogen-activated protein kinase; ERK1/ERK2 (Homo sapiens) (P27361 whole entry, looked up): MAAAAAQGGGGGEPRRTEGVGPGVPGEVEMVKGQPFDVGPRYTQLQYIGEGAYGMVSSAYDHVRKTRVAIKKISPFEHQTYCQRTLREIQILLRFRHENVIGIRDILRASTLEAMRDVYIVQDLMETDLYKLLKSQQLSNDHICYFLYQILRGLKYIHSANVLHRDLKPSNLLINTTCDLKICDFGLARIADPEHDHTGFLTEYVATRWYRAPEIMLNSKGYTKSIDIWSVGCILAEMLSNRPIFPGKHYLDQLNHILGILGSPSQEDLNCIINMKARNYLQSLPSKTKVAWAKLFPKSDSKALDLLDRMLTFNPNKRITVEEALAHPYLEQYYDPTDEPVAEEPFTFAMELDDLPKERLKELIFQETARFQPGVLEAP
Sequence of Mitogen-activated protein kinase; ERK1/ERK2 (Homo sapiens) (P28482 whole entry, looked up): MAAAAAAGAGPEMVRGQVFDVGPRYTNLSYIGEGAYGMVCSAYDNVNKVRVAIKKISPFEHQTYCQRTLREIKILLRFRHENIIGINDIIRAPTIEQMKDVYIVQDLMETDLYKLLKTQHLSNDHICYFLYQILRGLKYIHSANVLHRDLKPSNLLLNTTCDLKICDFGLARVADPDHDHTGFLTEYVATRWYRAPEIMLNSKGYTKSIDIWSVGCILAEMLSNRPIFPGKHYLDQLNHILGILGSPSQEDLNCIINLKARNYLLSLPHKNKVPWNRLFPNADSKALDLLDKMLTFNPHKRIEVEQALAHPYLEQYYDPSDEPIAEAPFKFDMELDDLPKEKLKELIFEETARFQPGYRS
Sequence of Serine/threonine-protein kinase RIO3 (Homo sapiens) (O14730 whole entry, the tested form may be a part): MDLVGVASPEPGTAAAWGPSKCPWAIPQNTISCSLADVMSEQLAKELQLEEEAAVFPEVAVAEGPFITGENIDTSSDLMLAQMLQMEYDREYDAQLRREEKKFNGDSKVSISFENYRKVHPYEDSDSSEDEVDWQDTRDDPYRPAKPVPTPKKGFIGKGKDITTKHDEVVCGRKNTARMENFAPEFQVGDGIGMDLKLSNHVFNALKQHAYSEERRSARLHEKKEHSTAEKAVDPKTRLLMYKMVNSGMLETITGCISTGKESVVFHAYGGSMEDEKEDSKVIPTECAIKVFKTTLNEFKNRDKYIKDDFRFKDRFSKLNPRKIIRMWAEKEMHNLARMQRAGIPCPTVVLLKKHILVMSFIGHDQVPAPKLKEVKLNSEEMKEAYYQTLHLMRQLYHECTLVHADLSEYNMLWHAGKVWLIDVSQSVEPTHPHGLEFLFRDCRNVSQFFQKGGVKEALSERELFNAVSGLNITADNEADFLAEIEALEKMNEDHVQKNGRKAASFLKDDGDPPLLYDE

`C=CC(=O)Nc1ccccc1Nc1nc(Nc2ccc(N3CCN(C)CC3)cc2)ncc1C(=O)Nc1c(C)cccc1Cl`: the Activity in test [1] was determined as 92%; in test [2], 76%; in test [3] it was 100%; in test [4], 100%; in test [5], 98%; in test [6] it was 100%. Also, the Activity in test [7] worked out at 100%; in test [8], 100%; in test [9], 1%; in test [10], 100%; in [11], 77%; in test [12], 100%. Moreover, the Activity in test [13], in test [14], in test [15], in [16], in test [17] and in test [19] was 100% in each case. Also, the inhibition result in test [18] is “inactive”.
